MrgX1 antag = antagonists of human MrgX1 receptor, primary screen, HEK293 cells, Fluo-4 calcium flux. BAM8-22 antagonism; stronger effect = lower value. B-score at 10 µM. 310,000 tested, 1.3% active. AID 588676, 2011;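 active = calcium-response B-score plate-corrected more than 3 library SD below zero, starting fluorescence within 5 deviations, no agonist response on first addition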;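 note: peak minus trough fluorescence over baseline after final BAM8-22 challenge near maximal dose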
Target sequence (Q96LB2 whole entry, looked up): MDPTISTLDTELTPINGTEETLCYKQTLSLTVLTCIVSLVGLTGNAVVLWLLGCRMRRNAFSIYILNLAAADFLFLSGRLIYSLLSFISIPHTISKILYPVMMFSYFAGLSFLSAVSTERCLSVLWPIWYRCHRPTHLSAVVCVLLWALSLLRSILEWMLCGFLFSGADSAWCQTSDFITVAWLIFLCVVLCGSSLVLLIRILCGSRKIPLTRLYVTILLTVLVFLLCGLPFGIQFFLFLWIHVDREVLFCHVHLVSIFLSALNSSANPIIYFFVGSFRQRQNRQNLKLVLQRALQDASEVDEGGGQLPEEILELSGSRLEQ
RGS4 pot = RGS4 potentiators or activators, primary screen, cell-based, HEK293 M3R inducible RGS4, calcium flux; AID 463111, 2010; 310,000 tested, 0.92% active; carbachol calcium flux Fluo4; stronger effect = lower value; B-score at 10 µM;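 active = B-score of the integrated calcium signal more than 4 SD below the library mean, with starting fluorescence not abnormally high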;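 note: negative B-score means reduced calcium response which marks RGS4 activation or potentiation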
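test system = HEK293 cells with stable M3R and inducible RGS4 | schedule = recording 10 s baseline at 1 Hz, 100 s post-agonist | technique = Fluo4-AM (2 µM) calcium-flux fluorescence, kinetic read | measure = Agonist-evoked peak-minus-minimum fluorescence over baseline, integrated ratio, B score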
MrgX1 ag = agonists of human MrgX1 receptor, primary screen, HEK293 cells, Fluo-4 calcium flux | Mas-related G-protein coupled receptor member X1 (Homo sapiens), Q96LB2 | Fluo-4 calcium fluorescence, agonist mode; stronger effect = higher value | B-score at 10 µM | 310,000 tested, 0.44% active;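 active = calcium response B-score plate-corrected fluorescence ratio at least 3 library SD, with starting fluorescence B-score inside 5 SD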
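times = overnight plating, then 30 min 37 °C plus 30 min room-temperature dye loading | assay system = stable human MrgX1 HEK293 cell line | input = fifteen thousand cells per well | signal = kinetic calcium dye fluorescence, Fluo-4 NW | dosing = compound delivered in addition one of three | read-out = B-scored fluorescence response ratio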
RGS4 block = RGS4 inhibitors, primary screen, cell-based, HEK293 M3R inducible RGS4, calcium flux; B-score at 10 µM; 310,000 tested, 0.45% active; Regulator of G-protein signaling 4 (Homo sapiens), P49798; AID 463165, 2010; Fluo-4 calcium flux; stronger effect = higher value; triggered by carbachol at its EC20;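 active = B-score, a plate-corrected calcium signal, over three deviations above library mean, with baseline fluorescence within five deviations of library mean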;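 note: RGS4 expression induced by doxycycline in cells with stable M3 receptor; B-score is computed from the integrated fluorescence ratio over baseline after carbachol; higher B-score means a larger calcium signal and so more RGS4 inhibition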
Target sequence (P49798 whole entry, looked up): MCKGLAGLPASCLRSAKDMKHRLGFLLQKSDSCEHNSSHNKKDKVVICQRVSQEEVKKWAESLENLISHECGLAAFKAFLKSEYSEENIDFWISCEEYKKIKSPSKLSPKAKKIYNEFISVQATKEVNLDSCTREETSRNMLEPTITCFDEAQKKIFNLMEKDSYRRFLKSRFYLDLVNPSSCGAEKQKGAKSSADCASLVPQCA
MrgX1 allo act = positive allosteric modulators of MrgX1, primary screen, HEK293 cells, Fluo-4 calcium flux | Mas-related G-protein coupled receptor member X1 (Homo sapiens), Q96LB2 | FDSS; stronger effect = higher value | B-score at 10 µM | 310,000 tested, 0.63% active | AID 588675, 2011;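 active = plate-corrected calcium response at least 3 library SD above typical, normal starting fluorescence, not activating the receptor alone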;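 note: compound read alongside a low EC10 to EC30 dose of BAM8-22 agonist; peak minus trough fluorescence over baseline measured at the second addition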
RGS4 activ val = reduced carbachol calcium response, RGS4-induced M3R cells, confirmation, RGS4 activator project, cell-based, HEK293 M3R/RGS4 inducible, calcium flux, duplicate; shares compounds with RGS4 pot; carbachol calcium flux Fluo4; inhibition, % at 10 µM; 1,100 tested, 89% active; AID 602282, 2012;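 active = inhibition above 3 SD of the buffer control wells, cut at about 41% in these data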;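 note: signal is the integrated peak-minus-minimum Fluo4 fluorescence over baseline ratio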
RGS4 act ctr = RGS4 activator counter-screen hit in non-induced cells; shares compounds with RGS4 pot; HEK293 M3R non-induced RGS4, Fluo4 calcium flux; after carbachol challenge at its EC90; inhibition, % at 10 µM; 1,100 tested, 82% active;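 active = inhibition exceeding 3 SD of buffer-only control wells, cut at about 26% in these data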;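 note: percent drop in integrated peak-minus-baseline over baseline Fluo4 ratio after carbachol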
A number is an active result; n = inactive; x = no result given; ! = not confirmed by another sample. A selection: hits, their analogues and other compounds. The true share with any hit is near 3.5%.

SMILES | MrgX1 antag | RGS4 pot | MrgX1 ag | RGS4 block | MrgX1 allo act | RGS4 activ val | RGS4 act ctr
COc1ccc(C(=O)C(CCCCC(CN(C)C)C(=O)c2ccc(OC)cc2)CN(C)C)cc1 (centres undefined) | n | n | n | n | n | x | x
CN1CCN(CC(=O)N2c3ccccc3Sc3ccccc32)CC1 | n | -11 | n | n | n | 92 | 76
CCOC(=O)Nc1nc(C)c(C(=O)c2ccc(Cl)cc2)s1 | n | n | n | n | n | x | x
CC(=N\NC(=O)c1ccc([N+](=O)[O-])cc1)/C(=N/O)C(=O)Nc1ccccc1 | n | n | n | n | n | x | x
CCC(CC)c1nc(C(N)=O)c2[nH]c(=O)n(-c3ccc(OC)c(OC)c3)c2n1 | n | n | n | n | n | x | x
Cc1ccccc1OCc1n(CC(=O)OC2CC(C)CCC2C(C)C)c2ccccc2[n+]1C (centres undefined) | -7.21 | -13.1 | n | n | n | 91.5 | 90.8
Cc1cccc(-c2n[nH]c(=S)n2Cc2ccccc2)c1 | n | -8 | n | n | n | n | n
CCCc1cc(-c2n[nH]c(=S)n2CC(C)C)cs1 | n | n | n | n | n | x | x
C/C(=C\C=C(C#N)C#N)c1cc(C#N)c(N)o1 | x | -8.3 | x | n | x | 62 | 57
CN(C)S(=O)(=O)N(CC(=O)Nc1ccc2ccccc2c1)c1ccccc1 | n | n | n | n | n | x | x
COc1ccc(F)cc1C(=O)C1CCCN(C(=O)c2ccccc2N(C)C)C1 (centres undefined) | n | n | n | n | n | x | x
O=C(N/N=C/c1cc2cc3c(cc2nc1Cl)OCCO3)c1ccccc1O | n | n | n | n | n | x | x
O=C(O)/C=C/c1ccc(S(=O)(=O)N2CCN(CCN3C(=O)C4C5C=CC(C5)C4C3=O)CC2)cc1 (centres undefined) | n | n | n | n | n | x | x
CCOc1ccc(N(CC(=O)N2CCc3ccccc32)S(=O)(=O)c2c(C)noc2C)cc1 | n | n | n | n | n | x | x
O=C(CN1CCN(CCOCCO)CC1)N1c2ccccc2Sc2ccc(Cl)cc21 | n | -9.1 | n | n | n | 88 | 64
CC1(C)CC(=O)C(C2C3=C(CC(C)(C)CC3=O)Oc3ccccc32)C(=O)C1 (centres undefined) | n | n | n | n | n | x | x
COc1ccc(C(O)(CCN2CCCCC2)C2CCCCC2)cc1 (centres undefined) | n | -10.3 | n | n | n | 92.0 | 95.3
CCN(CC)CCC#CC(O)(c1ccccc1)c1ccccc1 | n | -8.1 | n | n | n | 93 | 89
O=C(NS(=O)(=O)Oc1ccccc1F)OC[C@@H]1CCCN2CCCCC12 (some centres undefined) | n | n | n | n | n | x | x
CCN(C1CCCCC1)S(=O)(=O)c1ccc(S(=O)(=O)N2CCN(CCC#N)CC2)cc1 | n | -9.1 | n | n | n | 90 | 65
O=C(NC1CCCCC1)c1cccc(OCc2ccccc2)c1 | n | n | n | n | n | x | x
Cc1cc(C)c(C#N)c(SCC(O)COc2ccc(Br)cc2)n1 (centres undefined) | n | -13 | n | n | n | 94 | 94
O=C1CCCN1CCCNCC(=O)N1c2ccccc2Sc2ccccc21 | n | -9.4 | n | n | n | 85 | 55
Cc1cccc(NS(=O)(=O)c2ccc(C(=O)N3CCN(c4ccccc4O)CC3)cc2)c1C | n | -8.35 | n | n | n | 85.0 | 69.8
COc1ccccc1C(=O)NCC1CCN(c2ccc(S(=O)(=O)N3CCOCC3)cc2)CC1 | n | -7.8 | n | n | n | 93 | 86
SMILES | MrgX1 antag | RGS4 pot | MrgX1 ag | RGS4 block | MrgX1 allo act | RGS4 activ val | RGS4 act ctr
CC1CCC(C(C)C)C(OC(=O)Cn2c(-c3ccc(Br)cc3)[n+](C)c3ccccc32)C1 (centres undefined) | -5.97! | -11.4 | n | n | n | 93.5 | 81.3
COc1cc2c(cc1Cl)/C(=C\CCN(C)C)c1ccccc1S2 | n | -9.7 | n | n | n | 92 | 67
COc1ccc(-c2csc3ncnc(N4CCN(c5ccccc5Cl)CC4)c23)cc1 | n | -8.57 | n | n | n | 75.5 | 83.8
CCCCn1c(-c2csc(CC)c2)n[nH]c1=S | n | -8 | n | n | n | 88 | 55
Cc1cnc(C(=O)NC2CCSc3ccccc32)cn1 (centres undefined) | n | n | n | n | n | x | x
CC1(C)CC(=O)C2=C(C1)OC(N)=C(C#N)C2c1cn(-c2ccccc2)nc1-c1ccccc1 (centres undefined) | n | -11 | n | n | n | n | n
CN1/C(=C\C(=O)Nc2ccc(Cl)cc2)C(C)(C)c2ccccc21 | n | -9.7 | n | n | n | 92 | 95
CCNC(=S)N1CCN(CC)CC1 | n | n | n | n | n | x | x
COc1ccc(-c2[nH]ncc2/C=N\NC(=O)c2cccs2)cc1OC | n | n | n | n | n | x | x
Cc1nc2nc(SCC(=O)NCCCN3CCCCCC3)nn2c(C)c1Cc1ccccc1Cl | n | -7.9 | n | n | n | 82 | 45
C=CCn1c(C)cc(C(=O)CSc2nnc(Cc3ccccc3)o2)c1C | n | n | n | n | n | x | x
O=C(N/N=C/c1ccc(-c2ccccc2[N+](=O)[O-])o1)[C@H]1C[C@@H]1c1ccccc1 | n | n | n | n | n | x | x
COC(=O)c1sc(-c2ccc(Cl)cc2)cc1N | n | -7.7 | n | n | n | n | n
O=c1c2cc(Br)ccc2nc2n1CCCCC2 | n | -8.9 | n | n | n | 80 | 30
CCCCCCNS(=O)(=O)c1ccc(Cl)s1 | n | -10 | n | n | n | 43 | 84
Cc1ccccc1CN1C(=O)/C(=C\c2ccc(C(=O)NCCN3CCOCC3)cc2)Sc2ccccc21 | n | -12 | n | n | n | 90 | 81
COc1cc(C)ccc1NC(=O)Cc1csc(NC(=O)Nc2ccccc2OC)n1 | n | -10 | n | n | n | 94 | 91
CN(C)c1ccc(/C=C2/NC(=O)NC2=O)cc1 | n | n | n | n | n | x | x
CN(CC(=O)Nc1cccc(F)c1)C(=O)c1cccnc1Sc1ccccc1Cl | n | n | n | n | n | x | x
CN1CCCN(C(=O)CC(c2ccccc2)c2ccccc2)CC1 | n | -8.11 | n | n | n | 88.5 | 46.8
COc1ccccc1NC(=O)CSc1nc2n[nH]c(C)c2c(=N)n1-c1ccccc1Cl | n | n | n | n | n | x | x

Screening data deposited in PubChem by Johns Hopkins Ion Channel Center.
